# PubChem BioAssay AID588582 (Sanford-Burnham Center for Chemical Genomics, 2011)
# The source made the active and inactive calls.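 The calls were made as follows: active = mean EC50 at or below 20 µM; inactive = the rest.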
# Biological target: CHO-XBP1 luciferase reporter, IRE1-XBP1 arm activation
# Experiment: IRE1-XBP1 reporter activation in CHO-XBP1 cells, SAR follow-up, counter-screen for UPR apoptotic arm activator project, cell-based, luciferase luminescence, set 2 (AID 588582)
# How it was run: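 Test system: CHO-XBP1 luciferase reporter cells. Timing: cells plated 16–18 h before dosing, compound exposure 6 h at 37 °C. Signal: Steady-Glo luminescence. Doses: concentration series, DMSO ≤1% final.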
row,SMILES,EC50
1,O=C(Nc1ccc(S(=O)(=O)N2CCC(Cl)CC2)cc1)c1ccc([N+](=O)[O-])o1,> 80 µM (inactive)
2,CC(C)(C)C1CCN(S(=O)(=O)c2ccc(NC(=O)c3ccc([N+](=O)[O-])o3)cc2)CC1,> 80 µM (inactive)
3,O=C(Nc1nc2cccc(F)c2s1)c1ccccn1,> 80 µM (inactive)
4,O=C(Nc1ccc(S(=O)(=O)N2CCC(F)CC2)cc1)c1ccc([N+](=O)[O-])o1,> 80 µM (inactive)
5,O=C(Nc1nc2cc(F)cc(F)c2s1)c1ccccn1,> 80 µM (inactive)
6,O=C(Nc1nc2cc(F)ccc2s1)c1ccccn1,> 80 µM (inactive)
7,CC1(C)CCN(S(=O)(=O)c2ccc(NC(=O)c3cccc([N+](=O)[O-])c3)cc2)CC1,> 80 µM (inactive)
8,Cn1c([N+](=O)[O-])cnc1C(=O)Nc1ccc(S(=O)(=O)N2CCC(C)(C)CC2)cc1,> 80 µM (inactive)
9,O=C(Nc1ccc(S(=O)(=O)C2CCOCC2)cc1)c1ccc([N+](=O)[O-])o1,> 80 µM (inactive)
10,O=C(Nc1nc2c(F)ccc(F)c2s1)c1ccccn1,> 80 µM (inactive)
11,O=C(Nc1nc2cc(F)c(F)cc2s1)c1ccccn1,> 80 µM (inactive)
12,O=C(Nc1nc2ccc(Cl)cc2s1)c1ccccn1,> 80 µM (inactive)
13,CC1CN(S(=O)(=O)c2ccc(NC(=O)c3ccc([N+](=O)[O-])o3)cc2)CC(C)O1 (stereo not drawn),> 80 µM (inactive)
14,O=C(Nc1ccc(S(=O)(=O)N2CCC3(CCCCC3)CC2)cc1)c1ccc([N+](=O)[O-])o1,> 80 µM (inactive)
15,CC1(C)CCN(S(=O)(=O)c2ccc(NC(=O)c3ccc(C(F)(F)F)o3)cc2)CC1,> 80 µM (inactive)
16,O=C(Nc1nc2c(F)c(F)ccc2s1)c1ccccn1,> 80 µM (inactive)
17,O=C(Nc1nc2ccc(C(F)(F)F)cc2s1)c1ccccn1,> 80 µM (inactive)
18,O=C(Nc1nc2ccc(F)c(F)c2s1)c1ccccn1,> 80 µM (inactive)
